Active and inactive are the calls of the source. No cut-off for these calls is given here.
Legend:
[1] = Phototoxicity human CD8 positive cells co-cultured with GFP expressing human HUT78 cells assessed as cell survival at 7.5 x 10^-8 M preincubated 20 mins in photosensitizer media followed by growth in photosensitizer-free media for 30 mins measured 18 hrs after exposure to 5 J/cm2 irradiation by FACS analysis; assay type: cell-based; conditions: read-out: Survival
Outline: (§1)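 Non-stimulated PBMCs from healthy donors (Ficoll-separated) were mixed 5:1 with GFP-transfected, sorted (>98%) HUT-78 cells. Cells took up 7.5×10^-8 M photosensitizer for 20 min, then spent 30 min in dye-free medium. They were exposed to 5 J cm^-2 light (600 nm LED) with rotation at 180 rpm. Survival was gated by FACS (GFP, CD3, CD4, CD8) 18 h later versus non-irradiated controls. Triplicate; mean ± SEM.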

[2] = Drug uptake in SEB-stimulated human CD25 negative cells assessed as mean fluorescence intensity at 5 x 10^-8 M preincubated for 20 mins followed by growth in photosensitizer-free media for 30 mins by flow cytometric analysis relative to control; conditions: 0.5 h, 0.05 µM
[3] = tested on: HuT78; conditions: human, hut78, 0.5 h, 0.075 µM
[4] = tested on: HuT78; conditions: human, hut78, 0.5 h, 0.075 µM; remark: listed apart in the source
[5] = Phototoxicity human CD4 positive cells co-cultured with GFP expressing human HUT78 cells assessed as cell survival at 7.5 x 10^-8 M preincubated 20 mins in photosensitizer media followed by growth in photosensitizer-free media for 30 mins measured 18 hrs after exposure to 5 J/cm2 irradiation by FACS analysis; assay type: cell-based; conditions: read-out: Survival; outline: as §1
[6] = tested on: ABCB1; assay: Permeability from apical to basolateral side in dog MDCK2-MDR1 cells expressing ABCB1 at 5 uM after 30 mins in absence of compound 15 by LC-MS/MS analysis; assay type: ADME, cell-based, Canis lupus familiaris, MDCK-II; conditions: MDCK-MDR1, read-out: permeability
Outline: (§2)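 MDR1-transfected MDCKII cells (passage 16–42) were seeded at 50,000 cells cm^-2 on Transwell filters and used on day 6. Monolayers were rinsed in DPBS with 10^-2 M HEPES, pH 7.4, at 37 °C. They were preincubated 30 min in 4.3 mg/mL BSA/DPBSH with or without 5×10^-6 M P-gp inhibitor. 5 μM dye was added apically or basolaterally and samples taken after 1 h at 37 °C with nutation. Quantitation was by LC-MS/MS; P_passive is the mean of P_AB and P_BA under full inhibition. Mean ± SD.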

[7] = tested on: ABCB1; assay: Passive permeability in dog MDCK2-MDR1 cells expressing ABCB1 at 5 uM after 30 mins in presence of compound 15 by LC-MS/MS analysis; assay type: ADME, cell-based, Canis lupus familiaris, MDCK-II; conditions: MDCK-MDR1, with compound 15 (concentration not stated), read-out: permeability; outline: as §2
[8] = Drug uptake in human HUT78 cell mitochondria by MTG-based bright field microscopic analysis; assay type: ADME
Outline: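 HUT-78 cells (5×10^5 in 0.5 mL medium) were incubated 15 min with 2×10^-7 M dye together with 5×10^-7 M MitoTracker Green. They were centrifuged and analysed by ImageStream imaging flow cytometry, with MTG excited at 488 nm (480–560 nm channel) and dye excited at 561 nm (642–745 nm channel). Colocalisation was given as the bright detail similarity score, mean ± SD over cells.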

[9] = Drug uptake in SEB-stimulated human CD25 positive cells assessed as mean fluorescence intensity at 5 x 10^-8 M preincubated for 20 mins followed by growth in photosensitizer-free media for 30 mins by flow cytometric analysis relative to control; conditions: 0.5 h, 0.05 µM
[10] = tested on: ABCB1; assay: Permeability from apical to basolateral side in dog MDCK2-MDR1 cells expressing ABCB1 at 5 uM after 30 mins in presence of compound 15 by LC-MS/MS analysis; assay type: ADME, cell-based, Canis lupus familiaris, MDCK-II; conditions: MDCK-MDR1, with compound 15 (concentration not stated), read-out: permeability; outline: as §2
[11] = Drug extrusion in SEB-stimulated human CD25 negative cells assessed as change in mean fluorescence intensity at 5 x 10^-8 M preincubated for 20 mins followed by growth in photosensitizer-free media for 30 mins by flow cytometric analysis relative to control; conditions: 0.5 h, 0.05 µM
[12] = tested on: HuT78; assay: Phototoxicity in GFP expressing human HUT78 cells co-cultured with human PBMC cells assessed as cell survival at 7.5 x 10^-8 M preincubated 20 mins in photosensitizer media followed by growth in photosensitizer-free media for 30 mins measured 18 hrs after exposure to 5 J/cm2 irradiation by FACS analysis; assay type: functional; conditions: HuT78, light or radiation study, read-out: Survival; outline: as §1
[13] = Drug extrusion in SEB-stimulated human CD25 positive cells assessed as change in mean fluorescence intensity at 5 x 10^-8 M preincubated for 20 mins followed by growth in photosensitizer-free media for 30 mins by flow cytometric analysis relative to control; conditions: 0.5 h, 0.05 µM
[14] = Drug extrusion in human CD4 positive cells assessed as change in mean fluorescence intensity at 5 x 10^-8 M preincubated for 20 mins followed by growth in photosensitizer-free media for 30 mins by flow cytometric analysis relative to control; assay type: cell-based; conditions: 0.5 h, 0.05 µM
[15] = Drug extrusion in human CD8 positive cells assessed as change in mean fluorescence intensity at 5 x 10^-8 M preincubated for 20 mins followed by growth in photosensitizer-free media for 30 mins by flow cytometric analysis relative to control; assay type: cell-based; conditions: 0.5 h, 0.05 µM
[16] = tested on: HuT78; assay: Phototoxicity against human HUT78 cells assessed as reduction in cell viability preincubated for 1 hr in dark at 5 x 10^-8M before exposure to 0.5 to 2 J/cm2 irradiation after 48 hrs by MTT assay; assay type: functional, cell-based
Outline: (§3)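 HUT-78 cells in RPMI 1640 with 10% FBS, 1% HEPES and 1% penicillin-streptomycin were plated at 7.5×10^4 per well and grown 24 h. Dye was added to final 5×10^-8 to 5×10^-7 M, then 1 h in the dark. Plates were kept dark or irradiated with a 633 ± 2 nm dye laser at ~3.2 mW cm^-2 to 0.5, 1.0 or 2.0 J cm^-2. Medium was replaced, 48 h at 37 °C, then MTT read at 570 nm. Triplicate runs; EC50/LD50 by sigmoidal variable-slope fit.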

[17] = Phototoxicity human CD3 positive cells co-cultured with GFP expressing human HUT78 cells assessed as cell survival at 7.5 x 10^-8 M preincubated 20 mins in photosensitizer media followed by growth in photosensitizer-free media for 30 mins measured 18 hrs after exposure to 5 J/cm2 irradiation by FACS analysis; assay type: cell-based; conditions: read-out: Survival; outline: as §1
[18] = Drug extrusion in human CD3 positive cells assessed as change in mean fluorescence intensity at 5 x 10^-8 M preincubated for 20 mins followed by growth in photosensitizer-free media for 30 mins by flow cytometric analysis relative to control; assay type: cell-based; conditions: 0.5 h, 0.05 µM
[19] = tested on: HuT78; assay: Phototoxicity against human HUT78 cells assessed as reduction in cell viability preincubated for 1 hr in dark before exposure to 1 J/cm2 irradiation after 48 hrs by MTT assay; assay type: functional, cell-based; conditions: for EC50: HuT78, light or radiation study; outline: as §3
[20] = Drug extrusion in SEB-stimulated human CD25 negative cells assessed as mean fluorescence intensity at 5 x 10^-8 M preincubated for 20 mins followed by growth in photosensitizer-free media for 30 mins by flow cytometric analysis relative to control; conditions: 0.5 h, 0.05 µM
[21] = tested on: HuT78; assay: Drug uptake in GFP expressing human HUT78 cells co-cultured with non-stimulated human PBMC cells assessed as change in mean fluorescence intensity at 7.5 x 10^-8 M after 20 mins followed by growth in photosensitizer-free media for 30 mins by flow cytometric analysis relative to control; assay type: cell-based; conditions: hut78, 0.5 h, 0.075 µM
[22] = Drug extrusion in SEB-stimulated human CD25 positive cells assessed as mean fluorescence intensity at 5 x 10^-8 M preincubated for 20 mins followed by growth in photosensitizer-free media for 30 mins by flow cytometric analysis relative to control; conditions: 0.5 h, 0.05 µM
[23] = Dark toxicity against human HUT78 cells assessed as reduction in cell viability preincubated for 1 hr in dark after 48 hrs by MTT assay; assay type: cell-based; conditions: read-out: LD50; outline: as §3
[24] = tested on: ABCB1; assay: Permeability from basolateral to apical side in dog MDCK2-MDR1 cells expressing ABCB1 at 5 uM after 30 mins in presence of compound 15 by LC-MS/MS analysis; assay type: ADME, cell-based, Canis lupus familiaris, MDCK-II; conditions: MDCK-MDR1, with compound 15 (concentration not stated), read-out: permeability; outline: as §2
[25] = tested on: ABCB1; assay: Permeability from basolateral to apical side in dog MDCK2-MDR1 cells expressing ABCB1 at 5 uM after 30 mins in absence of compound 15 by LC-MS/MS analysis; assay type: ADME, cell-based, Canis lupus familiaris, MDCK-II; conditions: MDCK-MDR1, read-out: permeability; outline: as §2

| SMILES | viability at 18 h, 0.075 µM [1] [%] | Flu intensity [2] [a.u.] | Flu intensity [3] [a.u.] | Flu intensity [4] [a.u.] | viability at 18 h, 0.075 µM [5] [%] | Papp A→B at 0.5 h, 5 µM [6] [×10⁻⁶ cm/s] | Papp at 0.5 h, 5 µM [7] [×10⁻⁶ cm/s] | Drug uptake [8] | Flu intensity [9] [a.u.] | Papp A→B at 0.5 h, 5 µM [10] [×10⁻⁶ cm/s] | Activity [11] [%] | viability at 0.075 µM [12] [%] | Activity [13] [%] | Activity [14] [%] | Activity [15] [%] | Activity [16] | viability at 18 h, 0.075 µM [17] [%] | Activity [18] [%] | Activity [19] | EC50 [19] [nM] | also measured |
| --- | --- | --- | --- | --- | --- | --- | --- | --- | --- | --- | --- | --- | --- | --- | --- | --- | --- | --- | --- | --- | --- |
| O=C(c1ccc(C2=c3cc4c5c(c3[Se]c3c2cc2c6c3CCCN6CCC2)CCC[N+]=5CCC4)s1)N1CCCCC1.[Cl-] | 78 | 1450 | 4500 | 6800 | 63.3 | 0.21 | 0.2 | Active | 7510 | 0.024 | 59.8 | 3.9 | 39.9 | 59.1 | 69 | Active | 62.1 | 54.6 | Dose-dependent effect | 70 | Flu intensity [20]: 580 a.u.; Activity [21]: 55.7%; Flu intensity [22]: 4500 a.u.; CC50 at 48 h [23]: 730 nM; Papp B→A at 0.5 h, 5 µM [24]: 0.48 ×10⁻⁶ cm/s; Papp B→A at 0.5 h, 5 µM [25]: 7.8 ×10⁻⁶ cm/s |
| S=C(c1ccc(C2=c3cc4c5c(c3[Se]c3c2cc2c6c3CCCN6CCC2)CCC[N+]=5CCC4)s1)N1CCCCC1.[Cl-] | 11.3 | 25500 | 66000 | 81000 | 1.5 | 0.03 | < 0.1 | Active | 83300 | 0.051 | 35.2 | 0 | 16.8 | 36.1 | 59.2 | Active | 5.8 | 33.1 | Dose-dependent effect | 35 | Flu intensity [20]: 16600 a.u.; Activity [21]: 28.1%; Flu intensity [22]: 69000 a.u.; CC50 at 48 h [23]: 1080 nM; Papp B→A at 0.5 h, 5 µM [24]: 0.057 ×10⁻⁶ cm/s; Papp B→A at 0.5 h, 5 µM [25]: 1.8 ×10⁻⁶ cm/s |
